Assay [1] has as its target Acetylcholinesterase (Homo sapiens, UniProt P22303). Description: Inhibition of human recombinant AChE using acetylthiocholine iodide as substrate measured over 60 secs by Ellman assay. An outline of the steps:
(§1)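 Dose-response Ellman assay on recombinant enzyme in 0.1 M phosphate pH 7.4 with 0.2 mM DTNB and 1 mM acetylthiocholine iodide. At least eight inhibitor concentrations were used, up to 1 mM, diluted from 100 mM DMSO stocks. Run manually at 30 °C with A412 read over 60 s. Activity is relative to uninhibited wells. IC50 was obtained by non-linear log[inhibitor] fitting from 2 replicates.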

Assay [2] concerns the target Acetylcholinesterase (Anopheles gambiae) (UniProt Q869C3). Description: Inhibition of Anopheles gambiae recombinant AChE1 expressed in baculovirus infected insect Sf9 cells at 50 uM using acetylthiocholine iodide as substrate measured over 60 secs by Ellman assay relative to control. An outline of the steps: (§2)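 Single-concentration HTS with secreted, non-purified Sf-9-expressed mosquito AChE1 in growth medium. Assay in 0.1 M phosphate buffer pH 7.4 with 0.2 mM DTNB and 1 mM acetylthiocholine iodide. Compounds were tested at a final 50 µM from DMSO stocks. The A412 slope was read over 60 s. Activity was expressed relative to the mean of eight uninhibited control wells per plate.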

The target in assay [3] is Acetylcholinesterase (Anopheles gambiae, UniProt Q869C3). Description: Inhibition of Anopheles gambiae recombinant AChE1 expressed in baculovirus infected insect Sf9 cells using acetylthiocholine iodide as substrate measured over 60 secs by Ellman assay. An outline of the steps:
as §1

A short description of assay [4]: Inhibition of Aedes aegypti recombinant AChE1 expressed in baculovirus infected insect Sf9 cells at 50 uM using acetylthiocholine iodide as substrate measured over 60 secs by Ellman assay relative to control. An outline of the steps: as §2
A short description of assay [5]: Selectivity ratio of IC50 for human recombinant AChE to IC50 for Anopheles gambiae recombinant AChE1.
Assay [6] can be described thus: Selectivity ratio of IC50 for human recombinant AChE to IC50 for Aedes aegypti recombinant AChE1.
Assay [7] deals with Acetylcholinesterase (Anopheles gambiae, UniProt Q869C3, G122S). Description: Inhibition of Anopheles gambiae recombinant AChE1 G122S mutant using acetylthiocholine iodide as substrate by Ellman assay. Summed up:
as §1

Assay [8] can be described thus: Inhibition of Aedes aegypti recombinant AChE1 expressed in baculovirus infected insect Sf9 cells using acetylthiocholine iodide as substrate measured over 60 secs by Ellman assay. An outline of the steps: as §1
Assay [9] addresses T1, Acetylcholinesterase (Mus musculus, UniProt P21836).
T1 sequence (P21836 whole entry): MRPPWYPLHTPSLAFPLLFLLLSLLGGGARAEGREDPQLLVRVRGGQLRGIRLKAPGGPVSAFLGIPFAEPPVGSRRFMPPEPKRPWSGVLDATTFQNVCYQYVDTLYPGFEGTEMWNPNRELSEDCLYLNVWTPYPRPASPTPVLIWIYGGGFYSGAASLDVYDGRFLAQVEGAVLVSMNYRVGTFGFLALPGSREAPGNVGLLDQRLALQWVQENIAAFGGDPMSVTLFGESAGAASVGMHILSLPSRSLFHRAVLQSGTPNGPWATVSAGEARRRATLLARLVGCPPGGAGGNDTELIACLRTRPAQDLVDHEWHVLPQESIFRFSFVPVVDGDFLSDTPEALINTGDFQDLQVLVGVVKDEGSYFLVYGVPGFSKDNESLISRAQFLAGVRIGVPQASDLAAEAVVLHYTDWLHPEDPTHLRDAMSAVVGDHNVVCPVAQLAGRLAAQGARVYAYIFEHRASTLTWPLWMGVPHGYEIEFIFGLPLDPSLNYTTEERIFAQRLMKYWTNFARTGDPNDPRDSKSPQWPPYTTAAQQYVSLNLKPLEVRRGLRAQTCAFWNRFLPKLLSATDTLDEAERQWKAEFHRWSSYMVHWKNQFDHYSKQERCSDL
Description: Inhibition of mouse recombinant AChE using acetylthiocholine iodide as substrate measured over 60 secs by Ellman assay.

SMILES strings stand for the structures. A value given as a limit tells only on which side of the number the result lay.

Turning to `c1ccc(COc2ccc(CN3CCc4ccccc4C3)cc2)cc1`, the IC50 in [1] is > 200 µM; in [3], 2.9 µM. The inhibition was 41% in [2] and 80% in assay [4]. Further, the Ratio IC50 in [5] and in assay [6] was > 67 throughout.
For `O=C(COc1ccc(Cl)cc1Cl)Nc1ccc(CN2CCCCC2)cc1`, the values for the inhibition in assay [2] and in [4] were 93% and 91%, respectively. Besides, the IC50 in [7] amounted to 1.2 µM; in [8], 0.44 µM; in assay [3] it was 0.26 µM.
For `O=C(c1ccccc1F)N1CCN(C2CCN(Cc3ccccc3)CC2)CC1`, the IC50 in [1] was > 200 µM; in assay [8] it was 12 µM; in assay [3], 17 µM. Besides, the inhibition was found to be 32% in [2] and 33% in [4]. For the same compound, the Ratio IC50 in assay [5] and in [6] was > 12 throughout.
In the case of `O=S(=O)(NCCSc1nnc(-c2ccco2)n1-c1ccccc1)c1ccccc1`, the IC50 in assay [1], in assay [8] and in [3] was > 1000 µM in each case. In addition, the inhibition was determined as 76% in assay [2] and 82% in assay [4].
As for `CCSc1nc2sc3c(c2c(=O)n1-c1ccccc1)CCN(Cc1ccccc1)C3`, the IC50 in [1] stood at 5.1 µM; in assay [8], 8.8 µM; in assay [3], 8.3 µM. The inhibition was 94% in assay [2] and 93% in assay [4]. Moreover, the Ratio IC50 in assay [5] and in assay [6] was 0.6 in each case.
For `COc1ccc(CN2CC=C(c3ccc(F)cc3)CC2)cc1OCc1ccccc1`, the IC50 is > 200 µM in assay [1], > 100 µM in assay [8] and > 100 µM in assay [3]. For the same compound, the inhibition in assay [2] came to 86%; in [4], 90%.
Turning to `CCOc1ccc(-n2c(SCc3nc(-c4ccccc4C)no3)nnc2-c2ccccc2)cc1`, the IC50 in [1], in assay [8] and in assay [3] was > 1000 µM in each case. For the same compound, the inhibition in [2] was 63%; in [4], 1%.
Take `O=C(COc1ccccc1)N1CCN(C2CCN(Cc3ccccc3)CC2)CC1`: the figures for the IC50 in assay [1], in [8] and in assay [3] were 43 µM, 19 µM and 21 µM, respectively. The inhibition in assay [2] turned out to be 24%; in [4] it was 18%. Also, the Ratio IC50 in assay [5] and in [6] was 2 throughout.
With `Fc1ccccc1COc1ccccc1CNCCN1CCOCC1`, the IC50 in assay [1], in assay [8] and in assay [3] was > 500 µM each time. Further, the inhibition was found to be 23% in assay [2] and 38% in [4].
Take `CCN1CCN(C2CCN(C(=O)COc3ccc(-c4ccccc4)cc3)CC2)CC1`: the IC50 turned out to be 31 µM in assay [1]; 1.3 µM in assay [7]; 0.22 µM in assay [8]; 0.21 µM in assay [3]; 18 µM in assay [9]. Moreover, the inhibition is 92% in assay [2] and 76% in [4].

(Values after ChEMBL document CHEMBL3861988, “Discovery of Selective Inhibitors Targeting Acetylcholinesterase 1 from Disease-Transmitting Mosquitoes” (J Med Chem, 2016).)
